Shown are actives, neighbours in structure and some others; about 3.8% of the full set was active somewhere.
hERG rescue – shields human hERG channel from block by proarrhythmic agents; CHO-hERG, FluxOR thallium flux, dofetilide IC70 present; Q12809; 310,000 compounds, 0.51% hits; activation (rescue from dofetilide block), less the hit threshold, % at 10 µM;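 active = activation above the mean of controls blocked by dofetilide plus 5 SD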;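 note: thallium influx through hERG after potassium depolarization seen as dye fluorescence rise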
KCNQ1 block – human KCNQ1 channel inhibition | B-score at 10 µM | CHO-K1 KCNQ1, FluxOR thallium flux fluorescence; active compounds read high | P51787 | 310,000 compounds, 1.3% hits;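 active = compounds whose thallium flux B-score, printed positive for inhibition, exceeds three library SD while starting fluorescence stays within three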;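 note: channel opened by potassium depolarization with thallium stimulus after 20 min compound exposure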
KCNK3 block – human KCNK3 channel inhibition, primary screen; CHO-KCNK3 thallium flux, FluxOR fluorescence; active compounds read low; O14649; AID 602410; 340,000 compounds, 0.84% hits; B-score at 10 µM;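 active = B-score under library mean minus 4 SD, starting fluorescence ratio at most library mean plus 5 SD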;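 note: more negative B-score means stronger inhibition of thallium flux through KCNK3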
KCNK9 inh – human KCNK9 channel inhibition. Q9NPC2. HEK293 KCNK9, FluxOR thallium flux fluorescence; active compounds read low. B-score at 10 µM. 310,000 compounds, 1.2% hits. AID 488922;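 active = ratio B-score over 3 SD below the library mean, with starting fluorescence within 5 SD of its mean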;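 note: negative B-score means less thallium flux so channel inhibition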
Target sequence (Q9NPC2 whole entry, looked up): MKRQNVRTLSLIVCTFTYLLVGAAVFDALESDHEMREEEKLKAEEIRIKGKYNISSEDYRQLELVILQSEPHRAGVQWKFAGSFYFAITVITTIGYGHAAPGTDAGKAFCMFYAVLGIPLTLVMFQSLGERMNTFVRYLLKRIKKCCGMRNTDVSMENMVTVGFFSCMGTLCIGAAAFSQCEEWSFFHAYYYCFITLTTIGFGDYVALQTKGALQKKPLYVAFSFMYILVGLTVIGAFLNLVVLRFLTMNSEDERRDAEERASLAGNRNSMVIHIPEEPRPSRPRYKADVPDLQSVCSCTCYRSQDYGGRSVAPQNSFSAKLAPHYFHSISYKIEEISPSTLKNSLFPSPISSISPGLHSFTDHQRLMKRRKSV
Kir21 inh – blocks the mouse Kir2.1 inward-rectifier potassium channel. AID 1672. 310,000 compounds, 0.85% hits. HEK293-Kir2.1, FluxOR thallium flux fluorescence; active compounds read low. B-score at 10 µM;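 active = fluorescence ratio B-score at or below minus 3 SD of library scores, with starting-brightness B-score within 2 SD, cut at about -4.2 in these data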;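 note: channel flux triggered by added potassium and thallium sulfate stimulus; B-score of peak minus minimum fluorescence over baseline after thallium stimulus; more negative B-score means stronger Kir2.1 block with less thallium influx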
KCNQ1 pot – potentiators or activators of human KCNQ1 potassium channel; 310,000 compounds, 0.35% hits; P51787; AID 2648; B-score at 10 µM; CHO-K1 KCNQ1, thallium flux FluxOR fluorescence; active compounds read high;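 active = fluorescence ratio B-score, a plate-corrected score, at least three library SD, with initial intensity B-score within 5 SD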
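System: CHO-K1 cells stably expressing KCNQ1 / Medium: assay buffer for compound exposure, DMSO matched across wells / Reagent: thallium- and potassium-containing depolarizing buffer / Compound: one concentration, matched DMSO / Incubation: 20 min compound pretreatment at room temperature / Measured by: kinetic FluxOR fluorescence, 10 s baseline plus 110 s post-stimulus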
KCNQ1 block val – reconfirmed blocker of the human KCNQ1 potassium channel; KCNQ1 cell line, FluxOR thallium flux fluorescence; 1,600 compounds, 93% hits; shares compounds with KCNQ1 block; inhibition, % at 10 µM;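 active = primary screen active, with duplicate mean exceeding buffer control mean plus 3 SD of buffer wells, cut at about 28% in these data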
CHO Tl flux – KCNQ1 inhibitor counter-screen hit in parental CHO cells. parental CHO-K1, FluxOR thallium flux fluorescence ratio; active compounds read low; zero means no signal rise above baseline. 1,600 compounds, 21% hits. shares compounds with KCNQ1 block. AID 588366. fluorescence ratio (Tl flux) at 10 µM;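 active = mean of duplicate thallium-flux fluorescence ratios in parental host cells more than 5 SD below the buffer control mean, cut at about 0.38 in these data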;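 note: ratio is peak minus minimum fluorescence divided by baseline fluorescence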
KCNQ1 APC inh – confirmation of human KCNQ1 potassium channel inhibitors by electrophysiology | shares compounds with KCNQ1 block | KCNQ1-CHO cells, automated patch clamp current | calls only at 10 µM | 490 compounds, 20% hits;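 active = KCNQ1 current drop exceeding 3 SD of negative control wells, seen in both duplicate runs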;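 note: steady state current during a 2 s step from -80 to +40 mV; negative values mean current inhibition and positive values mean potentiation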
KCNQ2 inh – KCNQ1 inhibitor that also blocks rat KCNQ2 channel. inhibition, % at 10 µM. 1,600 compounds, 71% hits. shares compounds with KCNQ1 block. AID 651746. KCNQ2 cells, FluxOR thallium flux fluorescence;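 active = mean percent inhibition of the KCNQ2 thallium signal more than 5 SD above the buffer-only control wells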;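 note: KCNQ2 expressed in CHO cells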
KCNQ1 KCNE1 spec – KCNQ1 inhibitor that also blocks human KCNQ1/KCNE1 channel; shares compounds with KCNQ1 block; KCNQ1/KCNE1 cells, FluxOR thallium flux fluorescence; inhibition, % at 10 µM; 1,600 compounds, 77% hits; AID 652147;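 active = mean percent inhibition of duplicate wells above the buffer-only control mean plus 3 SD of those controls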
Numbers stand for hits; – = inactive; · = no result given; + = active, no number.

SMILES	hERG rescue	KCNQ1 block	KCNK3 block	KCNK9 inh	Kir21 inh	KCNQ1 pot	KCNQ1 block val	CHO Tl flux	KCNQ2 inh	KCNQ1 KCNE1 spec	others
CCC(C(=O)OC)n1cnc2scc(-c3ccc(C)c(C)c3)c2c1=O (stereo not drawn)	–	7	–	–	–	–	52	–	61%	–
O=C(Cn1ccsc1=NC(=O)C(F)(F)F)c1ccccc1	–	–	–	–	–	–	·	·	·	·
CCOC(=O)C1CN(S(=O)(=O)c2cccc(C(F)(F)F)c2)c2cc(CC(=O)OC)ccc2O1 (stereo not drawn)	–	–	–	–	–	–	·	·	·	·
COc1ccc(Nc2ccccc2NC(=O)c2ccccc2Br)cc1	–	11	–	–	–	–	89.0	–	94.3%	89.5%
Cc1ccccc1Nc1cc(C)c2c(O)cccc2n1	–	7	–	–	-7.2	–	31	–	71%	–
O=C(Nc1ccccc1C(=O)Nc1nnc(C(F)(F)F)s1)c1ccccc1Cl	–	6	–	–	–	–	66	–	65%	–
S=C(NCc1ccco1)Nc1ccc(Cl)c(Cl)c1	–	8	–	–	–	–	42.5	–	–	52.0%
CC(=O)Nc1ccc(C23CC4CC(CC(C4)C2)C3)cc1	–	–	–	–	–	–	·	·	·	·
CCCCOc1ccc(Br)cc1CSC(=N)N	–	7	–	–	-7.55	–	89.5	–	60.0%	–	KCNQ1 APC inh=+
CCOC(=O)c1sc(N(Cc2ccccc2)C(=O)CSc2ncn[nH]2)nc1C	–	–	–	–	–	–	·	·	·	·
Oc1c(C=Nc2cccc3cccnc23)sc2ccccc12	–	10	·	-8.12	–	–	87.5	0.359	–	134.0%
COc1ccc(N=C2NC(=O)S/C2=C\c2ccc(N(C)C)cc2)cc1	–	7	–	–	–	–	60	0.38	66%	106%
CCOc1ccc(-c2cc(C(=O)N/N=C(\C)c3cccnc3)c3ccccc3n2)c(OCC)c1	–	–	–	–	–	–	·	·	·	·
Cc1nc(N2CCN(c3ccccn3)CC2)c2c(C)c(C(=O)Nc3ccc(Br)cc3C)sc2n1	–	7	–	–	–	–	82.5	–	98.0%	103.5%
CC(=O)NC12CC3CC(C1)CC(C(=O)Nc1nc4ccc(F)cc4s1)(C3)C2	–	7	–	–	–	–	92	–	65%	85%	KCNQ1 APC inh=+
COc1ccccc1CNCc1cc(OC)c(OC)cc1OC	–	–	–	–	–	–	·	·	·	·
Fc1ccc(CNC(=S)Nc2ccc(OC(F)F)cc2)cc1	–	7	–	–	–	–	56	–	–	40%
CCOc1ccc(NC(=O)c2ccc(NC(=O)Cc3n[nH]c(=O)c4ccccc34)cc2)cc1	–	–	–	–	–	–	·	·	·	·
COc1ccc(NC(=O)Cn2c(-c3ccccc3)cn(-c3ccc(C)cc3)c2=O)cc1	–	–	–	–	–	–	·	·	·	·
Fc1ccc(CSc2nc3ccccc3[nH]2)c2ccccc12	–	6	–	–	–	–	124	0.35	107%	124%
C=CCn1c(SCc2ccc(C#N)cc2)nnc1-c1ccc(C)cc1	–	–	–	–	–	–	·	·	·	·
CC(=O)N(C)C1=C(O)c2ccccc2C(=O)C1=O	–	–	–	–	–	–	·	·	·	·

Source: PubChem
